In data set [1] the target is T1, Cathepsin L (Homo sapiens, UniProt P07711). Kind of data set: Specificity of peptide-AMC substrates: cleavage by cathepsin L. The class given is biochemical.
Data set [2] concerns the target T2, Cathepsin V (Homo sapiens, UniProt O60911). The experiment in a line: Specificity of peptide-AMC substrates: cleavage by cathepsin V. The class given is biochemical.
Data set [3] deals with T3, cathepsin B (Homo sapiens, UniProt P07858). The experiment in a line: Cathepsin B inhibition, fluorogenic assay with Z-Phe-Arg-AMC substrate. The class given is biochemical. The conditions noted are these: for reduction of cathepsin B activity with Z-Phe-Arg-AMC as substrate: 64 nM inhibitor; for Ki: irreversible inhibitor KI, mean ± SD.
Data set [4] concerns the target Cathepsin C (Homo sapiens, UniProt P53634). The experiment in a line: Specificity of inhibitors: cathepsin C activity with Gly-Arg-AMC. As to conditions: for IC50: Cathepsin C, without pre-incubation. The class given is biochemical.
Data set [5] concerns the target Cathepsin H (Homo sapiens, UniProt P09668). Kind of data set: Specificity of inhibitors: cathepsin H activity with Arg-AMC. The class given is biochemical.
Data set [6] deals with T4, Cathepsin K (Homo sapiens, UniProt P43235).
T4 sequence (P43235 115-329): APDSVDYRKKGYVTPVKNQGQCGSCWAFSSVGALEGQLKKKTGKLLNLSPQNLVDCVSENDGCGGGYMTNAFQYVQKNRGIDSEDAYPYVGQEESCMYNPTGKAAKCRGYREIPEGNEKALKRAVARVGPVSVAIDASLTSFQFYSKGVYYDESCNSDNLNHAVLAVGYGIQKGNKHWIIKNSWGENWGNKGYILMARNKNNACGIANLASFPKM
The experiment in a line: Specificity of inhibitors: cathepsin K activity with Z-Phe-Arg-AMC. As to conditions: for % inhibition: pH 4.6, at 16 μM (16,000 nM) inhibitor. The class given is biochemical.

For data set [7], the target named is T1, Cathepsin L. Kind of data set: Specificity of inhibitors: cathepsin L activity with Z-Phe-Arg-AMC. The class given is biochemical. The conditions noted are these: for IC50: pH 4.6, without pre-incubation.
Data set [8] concerns the target Cathepsin S (Homo sapiens, UniProt P25774). The experiment in a line: Specificity of inhibitors: cathepsin S activity with Z-Phe-Arg-AMC. The class given is biochemical. As to conditions: for IC50 / % inhibition: Cathepsin S; for IC50: without pre-incubation; for % inhibition: at 16 μM (16,000 nM) inhibitor.
The target of data set [9] is T2, Cathepsin V. The experiment in a line: Specificity of inhibitors: cathepsin V activity with Z-Phe-Arg-AMC. The class given is biochemical. As to conditions: for IC50: without pre-incubation.
Data set [10] concerns the target Cathepsin X (Homo sapiens, UniProt Q9UBR2). The class given is biochemical. The conditions noted are these: pH 4.6, without pre-incubation.
The target in data set [11] is cathepsin B activity in human neuroblastoma cell lysate (Homo sapiens, UniProt P07858). Kind of data set: Cathepsin B activity in neuroblastoma cell homogenate in presence of inhibitors. The class given is biochemical. As to conditions: 1 μM inhibitor; SHSY5Y homogenate; Z-Arg-Arg-AMC substrate; pH 5.5. Put shortly:
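SHSY5Y cells were grown in 50% MEMalpha/50% F12-K with 10% heat-inactivated FBS at 37 °C under 5% CO2. They were collected in 0.32 M sucrose and freeze-thawed to give homogenate. CA-074-sensitive activity was taken as cathepsin B. Protein was measured by DC assay. Output is nmol AMC/μg/min, mean ± SD, Student's t-test.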

For data set [12], the target named is intracellular cathepsin B in SHSY5Y human neuroblastoma cells (Homo sapiens, UniProt P07858). The class given is cell-based. As to conditions: 50 μM, 6 hrs. The method, boiled down: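 Intact SHSY5Y cells were treated with test compound for 6 h at 37 °C. They were washed 3× in PBS, homogenised in 0.32 M sucrose and freeze-thawed. Cathepsin B activity was taken as the CA-074-sensitive fraction, normalised to DC-assay protein. Output is nmol AMC/μg/min, mean + SD, n=6, t-test.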

Data set [13] addresses T3, cathepsin B. The experiment in a line: pH profile of cathepsin B activity with peptide-AMC substrates. The class given is biochemical. The conditions noted are these: substrate 60 μM, pH 2 to 9. The method, boiled down:
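Activated cathepsin B (0.04 ng/μL) was run with 60 μM of each peptide-AMC substrate. Buffers were 50 mM citrate phosphate at pH 2.2–7.4 in 0.4-unit steps plus pH 7.2, and 50 mM Tris-HCl at pH 7.4–9.0. Assays ran at 25 °C with ex360/em460. Activity was taken as RFU/sec, the highest slope over 10 consecutive readings. Results are mean ± SEM, n=3.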

Where [14] appears, read: pH not stated in the sentence for Z-Glu-Lys-AMC, pH 4.6 for Z-Phe-Arg-AMC.
Setting [15] is: cathepsin B, pH 4.6, without preincubation, Z-Phe-Arg-AMC 40 μM.
The mark [16] stands for this setting: cathepsin B, pH 7.2, without preincubation, Z-Phe-Arg-AMC 40 μM.

Molecules are shown by their SMILES. Residues, ends and D or L forms follow the SMILES beside them. *: point of attachment. AMC = Cc1cc(=O)oc2cc(N*)ccc12; Cbz = O=C(OCc1ccccc1)* A value given as a limit tells only on which side of the number the result lay.

T1 sequence (P07711 114-333): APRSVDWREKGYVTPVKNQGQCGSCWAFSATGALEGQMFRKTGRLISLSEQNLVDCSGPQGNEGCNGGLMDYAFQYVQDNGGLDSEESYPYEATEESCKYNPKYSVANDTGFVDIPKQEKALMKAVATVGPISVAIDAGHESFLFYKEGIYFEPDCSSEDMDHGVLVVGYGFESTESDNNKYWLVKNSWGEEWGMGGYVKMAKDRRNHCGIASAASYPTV
Chain of Cathepsin C (P53634 25-134 limits assumed): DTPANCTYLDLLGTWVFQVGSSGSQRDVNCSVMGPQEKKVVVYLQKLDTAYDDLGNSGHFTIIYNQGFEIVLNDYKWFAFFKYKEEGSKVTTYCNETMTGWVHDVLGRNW
Chain of Cathepsin C (P53634 231-394 limits assumed): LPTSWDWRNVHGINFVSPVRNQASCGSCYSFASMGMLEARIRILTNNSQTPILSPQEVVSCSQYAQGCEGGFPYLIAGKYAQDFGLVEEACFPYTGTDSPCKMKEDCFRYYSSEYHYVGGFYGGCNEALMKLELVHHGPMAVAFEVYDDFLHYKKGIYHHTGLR
Chain of Cathepsin C (P53634 395-463 limits assumed): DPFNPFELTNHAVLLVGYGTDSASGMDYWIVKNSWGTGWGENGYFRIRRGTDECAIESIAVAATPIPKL
T2 sequence (O60911 114-334): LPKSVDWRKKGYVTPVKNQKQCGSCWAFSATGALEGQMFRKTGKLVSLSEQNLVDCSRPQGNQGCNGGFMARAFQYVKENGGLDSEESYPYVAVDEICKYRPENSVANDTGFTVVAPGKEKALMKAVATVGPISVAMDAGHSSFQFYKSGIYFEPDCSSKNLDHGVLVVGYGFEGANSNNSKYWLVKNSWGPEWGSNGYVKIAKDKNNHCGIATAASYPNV
Chain of Cathepsin H (P09668 116-335 limits assumed, other chains not shown): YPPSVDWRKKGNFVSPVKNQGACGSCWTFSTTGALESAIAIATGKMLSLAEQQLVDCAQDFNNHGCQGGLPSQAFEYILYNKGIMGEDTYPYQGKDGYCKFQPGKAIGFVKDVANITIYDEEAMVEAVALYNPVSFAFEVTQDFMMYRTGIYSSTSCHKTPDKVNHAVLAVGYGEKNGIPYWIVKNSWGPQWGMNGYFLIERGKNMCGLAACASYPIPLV
Chain of Cathepsin S (P25774 115-331): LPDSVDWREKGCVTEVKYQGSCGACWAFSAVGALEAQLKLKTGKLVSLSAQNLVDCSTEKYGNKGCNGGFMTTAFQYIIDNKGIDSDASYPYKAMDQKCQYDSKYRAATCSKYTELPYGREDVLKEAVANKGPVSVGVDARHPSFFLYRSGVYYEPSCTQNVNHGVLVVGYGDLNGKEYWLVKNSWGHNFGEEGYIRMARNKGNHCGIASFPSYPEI
Chain of Cathepsin X (Q9UBR2 62-303): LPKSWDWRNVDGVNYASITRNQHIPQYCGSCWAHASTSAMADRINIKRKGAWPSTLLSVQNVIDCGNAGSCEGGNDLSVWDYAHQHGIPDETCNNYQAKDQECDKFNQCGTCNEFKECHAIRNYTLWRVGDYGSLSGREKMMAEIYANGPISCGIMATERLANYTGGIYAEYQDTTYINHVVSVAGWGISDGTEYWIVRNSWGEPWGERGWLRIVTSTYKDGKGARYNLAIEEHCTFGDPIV

`Cc1cc(=O)oc2cc(NC(=O)C(CCCN=C(N)N)NC(=O)C(Cc3ccccc3)NC(=O)OCc3ccccc3)ccc12` (stereo not drawn) [Z-Phe-Arg-AMC, reference compound] (Cbz-Phe-Arg-{AMC}; configuration not given here): the “substrate activity for cathepsin L” value in data set [1] (setting [14]) is “cleaved”. Further, the “substrate activity for cathepsin V” value in data set [2] (setting [14]) is “cleaved”.

What is called kinact/KI is the second-order rate constant of inactivation. The IC50 is the point on the concentration scale where inhibition reaches its midpoint. One may read the % inhibition as the share of the control response that was lost under treatment. As to `Cc1cccc(C)c1C(=O)OCC(=O)[C@H](CCCCN)NC(=O)[C@H](CCCN=C(N)N)NC(=O)OCc1ccccc1` [Z-Arg-Lys-AOMK], the “reduction of cathepsin B activity with Z-Phe-Arg-AMC as substrate” value in data set [3] (pH 4.6) turned out to be 5%; in [3] (pH 7.2), 93%. The kinact/KI is 1800 M⁻¹ s⁻¹ in data set [3] (cathepsin B, pH 4.6) and 110000 M⁻¹ s⁻¹ in data set [3] (cathepsin B, pH 7.2). Besides, the Ki in data set [3] (cathepsin B, pH 4.6) turned out to be 15 µM; in data set [3] (cathepsin B, pH 7.2) it was 0.13 ± 0.05 µM. Also, the half-inhibitory concentration (IC50) in data set [3] (setting [15]) was 1.5 µM; in [3] (cathepsin B, pH 6.8) it was 0.022 µM; in data set [3] (setting [16]), 0.02 ± 0.0083 µM; in data set [4] (pH 4.6), greater than 16 µM; in data set [4] (pH 7.2) it was 0.85 µM; in data set [5] (pH 4.6, without pre-incubation) it was greater than 16 µM. Besides, the IC50 in [5] (pH 7.2, without pre-incubation) is greater than 16 µM; in data set [6] (pH 4.6, without pre-incubation), greater than 16 µM; in data set [6] (pH 7.2, without pre-incubation) it was greater than 16 µM; in data set [7], greater than 16 µM; in [8] (pH 4.6), greater than 16 µM; in data set [8] (pH 7.2), 2.2 µM. The concentration for half-maximal inhibition (IC50) in data set [9] (Cathepsin V, pH 7.2) is 0.44 µM; in [10] it was greater than 16 µM. Besides, in [3] (cathepsin B, ratio of KI at pH 4.6 and pH 7.2), the “fold greater potency at pH 7.2 compared to pH 4.6 (KI values)” value stood at 115 fold. The “fold more potent for cathepsin B than cathepsin C (IC50)” value in data set [4] (pH 7.2) is on record as 43 fold. Moreover, the “inhibition at 16 μM” value in data set [5] (pH 4.6, at 16 μM inhibitor) is “no inhibition”. Further, in data set [6], the “% inhibition” value is reported as “no inhibition”. The “fold more potent for cathepsin B than cathepsin S (IC50)” value in data set [8] (pH 7.2) was found to be 110 fold. In data set [9] (pH 7.2), the “fold more potent for cathepsin B than cathepsin V (IC50)” value is given as 22 fold. The “inhibition of proteolytic (cathepsin B) activity in cell lysate” value in data set [11] is “completely inhibited”. Besides, in data set [12], the cell permeability result is recorded as “cell permeable”.

Regarding `CCCNC(=O)[C@H]1O[C@@H]1C(=O)N[C@H](C(=O)N1CCC[C@H]1C(=O)O)[C@@H](C)CC` [CA-074, reference compound], in data set [11], the “inhibition of proteolytic (cathepsin B) activity in cell lysate” value was “completely inhibited”.

As for `Cc1cccc(C)c1C(=O)OCC(=O)C(CCCCN)NC(=O)C(CCC(=O)O)NC(=O)OCc1ccccc1` (stereo not drawn) [Z-Glu-Lys-AOMK], the inactivation efficiency (kinact/KI) in data set [3] (cathepsin B, pH 4.6) was determined as 2000 M⁻¹ s⁻¹; in data set [3] (cathepsin B, pH 7.2) it was 8200 M⁻¹ s⁻¹. Also, the Ki in [3] (cathepsin B, pH 4.6) was 7.9 µM; in data set [3] (cathepsin B, pH 7.2), 2.3 µM. The IC50 is 1.1 µM in data set [3] (setting [15]); 0.32 ± 0.045 µM in data set [3] (setting [16]); 8.6 µM in [4] (pH 4.6); 12 µM in data set [4] (pH 7.2); greater than 16 µM in data set [5] (pH 4.6, without pre-incubation); greater than 16 µM in data set [5] (pH 7.2, without pre-incubation). Besides, the half-inhibitory concentration (IC50) in data set [6] (pH 4.6, without pre-incubation) is greater than 16 µM; in [6] (pH 7.2, without pre-incubation), greater than 16 µM; in [7], greater than 16 µM; in [8] (pH 4.6) it was greater than 16 µM; in data set [8] (pH 7.2), greater than 16 µM; in data set [9] (Cathepsin V, pH 4.6), 1.9 µM. The half-maximal inhibitory concentration (IC50) was greater than 16 µM in data set [9] (Cathepsin V, pH 7.2) and greater than 16 µM in [10]. The “fold more potent for cathepsin B than cathepsin C (IC50)” value in [4] (pH 7.2) is 38 fold. The “% inhibition” value in data set [6] amounted to 10%; in data set [7] (pH 4.6, at 16 μM (16,000 nM) inhibitor) it was 23%; in data set [8] (pH 4.6), 26%; in data set [8] (pH 7.2) it was 30%; in data set [9] (Cathepsin V, pH 7.2, at 16 μM (16,000 nM) inhibitor), 10%.

Take `Cc1cc(=O)oc2cc(NC(=O)[C@H](CCCCN)NC(=O)[C@H](CCC(=O)O)NC(=O)OCc3ccccc3)ccc12` [Z-Glu-Lys-AMC] (Cbz-Glu-Lys-{AMC}): the “pH of maximal (optimal) hydrolysis by cathepsin B” value in data set [13] amounted to 4.6 pH. Further, in data set [1] (setting [14]), the “substrate activity for cathepsin L” value is “no activity”. Also, the “substrate activity for cathepsin V” value in [2] (setting [14]) is “no activity”.

With `Cc1cc(=O)oc2cc(NC(=O)[C@H](CCCCN)NC(=O)[C@H](CCCNC(=N)N)NC(=O)OCc3ccccc3)ccc12` [Z-Arg-Lys-AMC] (Cbz-Arg-Lys-{AMC}), the “pH of maximal (optimal) hydrolysis by cathepsin B” value in [13] was 7.8 pH. Moreover, in data set [1] (pH 7.2), the “substrate activity for cathepsin L” value is given as “no activity”. Besides, the “substrate activity for cathepsin V” value in [2] (pH 7.2) is on record as “no activity”.
